Assay results taken from ChEMBL document CHEMBL6121022, “Cytotoxic and Noncytotoxic Steroidal Constituents of Cryptolepis dubia” (J Nat Prod, 2025).

Assays:
HT-29 = assay: Cytotoxicity against human HT-29 cells assessed as inhibition of cell viability incubated for 72 hrs by celltiter-blue cell viability assay; format: functional, cell-based; settings: HT-29, 72 h
In short: (§1)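 Cells grown in RPMI 1640 or DMEM with 10% FBS, penicillin 100 units/mL and streptomycin 100 μg/mL. Treated with compounds for 72 h; vehicle negative control, paclitaxel positive control. Viability read by CellTiter-Blue absorbance. IC50 relative to vehicle control by nonlinear regression; triplicate measurements, representative of three independent experiments.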

MDA-MB-231 = assay: Cytotoxicity against human MDA-MB-231 cells assessed as inhibition of cell viability incubated for 72 hrs by celltiter-blue cell viability assay; format: functional, cell-based; settings: MDA-MB-231, 72 h; in short: as §1
OVCAR-3 = assay: Cytotoxicity against human OVCAR-3 cells assessed as inhibition of cell viability incubated for 72 hrs by celltiter-blue cell viability assay; format: functional, cell-based; settings: OVCAR-3, 72 h; in short: as §1
OVCAR-5 = assay: Cytotoxicity against human OVCAR-5 cells assessed as inhibition of cell viability incubated for 72 hrs by celltiter-blue cell viability assay; format: functional, cell-based; settings: OVCAR-5, 72 h; in short: as §1
MDA-MB-435 = assay: Cytotoxicity against human MDA-MB-435 cells assessed as inhibition of cell viability incubated for 72 hrs by celltiter-blue cell viability assay; format: functional, cell-based; settings: MDA-MB-435, 72 h; in short: as §1
[1] = Inhibition of Na+/K+-ATPase (unknown origin) by luminescent ADP detection assay; design: species or system Homo sapiens
In short: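 NKA activity read as ADP formed, by luminescent ADP detection (ADP-Glo Max). IC50 is the concentration giving 50% inhibition of NKA activity. In vitro measurements were run in triplicate and are representative of three independent experiments.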

| Compound | IC50 (HT-29) [µM] | IC50 (MDA-MB-231) [µM] | IC50 (OVCAR-3) [µM] | IC50 (OVCAR-5) [µM] | IC50 (MDA-MB-435) [µM] | IC50 [1] [µM] |
| --- | --- | --- | --- | --- | --- | --- |
| C[C@]12CC[C@H]3[C@@H](C=CC4=CC(=O)[C@H](O)C[C@@]43C)[C@@H]1CC[C@@H]2C(=O)CO | > 10 | > 10 | > 10 | > 10 | > 10 |  |
| C[C@]12CC[C@H]3[C@@H](C=CC4=CC(=O)[C@H](O)C[C@@]43C)[C@@H]1CC[C@@H]2C(=O)O | > 10 | > 10 | > 10 | > 10 | > 10 | > 100 |
| CO[C@H]1C[C@H](O[C@H]2CC[C@@]3(C)[C@@H](C2)C[C@@H]2O[C@]24[C@@H]3[C@H](OC(C)=O)C(=O)[C@]2(C)[C@@H](C3=CC(=O)OC3)CC[C@]42O)O[C@@H](C)[C@@H]1OC(C)=O | > 10 | > 10 | > 10 | > 10 | > 10 | > 100 |
| CO[C@H]1C[C@H](O[C@H]2CC[C@@]3(C)[C@@H](C2)C[C@@H]2O[C@]24[C@@H]3[C@H](O)C(=O)[C@]2(C)[C@H](C3=CC(=O)OC3)CC[C@]42O)O[C@@H](C)[C@@H]1O | > 10 | > 10 | 7 | > 10 | > 10 | 40 |
| C[C@H]1O[C@@H](O[C@H]2[C@@H](O)C[C@H](O[C@H]3[C@@H](O)C[C@H](O[C@H]4CC[C@@]5(C)[C@H](CC[C@@H]6[C@@H]5CC[C@]5(C)[C@@H](C7=CC(=O)OC7)CC[C@]65O)C4)O[C@@H]3C)O[C@@H]2C)C[C@H](O)[C@@H]1O [DIGITOXIN] |  |  |  |  |  | 0.46 |
| CC(=O)O[C@H]1C(=O)[C@@]2(C)[C@H]([C@H](OC(=O)c3ccccc3)[C@]3(O)C[C@H](OC(=O)[C@H](O)[C@@H](NC(=O)c4ccccc4)c4ccccc4)C(C)=C1C3(C)C)[C@]1(OC(C)=O)CO[C@@H]1C[C@@H]2O [PACLITAXEL] | 0.0034 |  |  |  |  |  |
